Bioassay records: PubChem, Broad Institute
C2C12 statin = suppression of simvastatin myotoxicity. C2C12 myotubes + simvastatin, ATP luminescence, 48 h; scaled: DMSO 0, geranylgeraniol control 100. rescue of ATP level, % at 7.49 µM. 0.78% of 330,000 active. AID 602340;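 active means mean ATP rescue above about 67%, or every replicate alone reaching that limit, limit read from the data, passing the limit was not always enough; inconclusive means no clear call, values can overlap the other calls; inactive means mean under the limit and some replicate under it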;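 further: myotubes were challenged with 10 µM simvastatin during compound exposure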
E-sel inducer = E-selectin induction on HUVECs; 0.37% of 260,000 active; AID 686992; P16581; HUVEC E-selectin immunofluorescence imaging; normalized: neutral wells 0, TNF-alpha wells 100; activation, % at 7.58 µM;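 active means mean E-selectin-positive cell signal at least 10% of the positive control, reached in at least 60% of replicates, without over 20% cell loss; inconclusive means no rule given, readout overlaps actives, possibly toxicity-flagged; inactive means the rest, including those meeting only one limit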
Target sequence (P16581 whole entry, looked up): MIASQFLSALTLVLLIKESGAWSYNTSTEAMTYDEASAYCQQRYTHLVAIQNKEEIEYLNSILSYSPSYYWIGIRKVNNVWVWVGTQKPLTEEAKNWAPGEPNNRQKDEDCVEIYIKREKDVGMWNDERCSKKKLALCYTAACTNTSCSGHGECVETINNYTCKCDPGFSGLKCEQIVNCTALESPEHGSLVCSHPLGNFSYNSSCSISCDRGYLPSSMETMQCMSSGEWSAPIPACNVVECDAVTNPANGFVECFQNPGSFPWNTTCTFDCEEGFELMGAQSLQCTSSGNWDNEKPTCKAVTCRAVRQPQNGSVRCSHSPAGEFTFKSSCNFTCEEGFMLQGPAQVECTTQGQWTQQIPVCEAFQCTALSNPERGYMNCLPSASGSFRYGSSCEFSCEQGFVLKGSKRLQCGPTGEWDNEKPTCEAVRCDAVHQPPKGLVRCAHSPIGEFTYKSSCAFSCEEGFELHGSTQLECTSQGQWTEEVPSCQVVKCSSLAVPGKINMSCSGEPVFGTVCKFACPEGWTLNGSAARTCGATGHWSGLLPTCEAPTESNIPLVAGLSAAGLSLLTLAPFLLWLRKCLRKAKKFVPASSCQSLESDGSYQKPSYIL
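Read-out basis: % PE-positive cells; Test system: HUVEC primary endothelial cells; Technique: immunofluorescence imaging; Dosing: single-point compound dose.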
FGF22 binding = shifts melting point of recombinant human FGF22; Q9HCT0; recombinant FGF22 thermal shift, SYPRO orange fluorescence; percent of sucrose octasulfate shift, DMSO zero; activity (Tm shift, normalised), % at 9.99 µM; 1.5% of 340,000 active;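 active means mean Tm shift, scaled 0 neutral to 100 positive control, at about 1.3% or above, every replicate too, limit read from the data; inconclusive means no clear call, values can overlap the other calls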
DENV2 CPE = protects cells from dengue virus 2 cytopathic effect | DENV2-infected cells, cytopathic effect rescue, plate reader | CPE inhibition, % at 9.99 µM | 1.7% of 350,000 active; in the data active means CPE inhibition above about 20%, passing the limit was not always enough; inconclusive means no clear call, values can overlap the other calls; tested in BHK-21 cells;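 further: 0% = median of neutral control wells and 100% = median of positive control wells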
PglD inh = inhibitors of Campylobacter jejuni PglD acetyltransferase; purified PglD enzyme, DTNB colorimetric CoA detection; inhibition, % at 12.5 µM; 0.098% of 360,000 active; AID 602405; in the data active means inhibition above about 16%, passing the limit was not always enough; inconclusive means no clear call, values can overlap the other calls
XiGFP reactiv = reactivates the inactive X chromosome in mouse fibroblasts; XiGFP mouse fibroblasts, % GFP-positive cells imaging, 3 d; cells co-treated with 5-aza-dC sensitizer; scaled so ellipticine positive control = 100%; activation, % at 7.58 µM; 0.055% of 360,000 active; AID 743238;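 active means mean normalized replicate activation at least 10% and every replicate at or above 10%; inconclusive means only one of the two criteria met; inactive means mean below 10% and not all replicates reach 10%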;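 further: 0% = median of on-plate neutral control wells and 100% = ellipticine 6 µM median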
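assay system = SV40-immortalized XiGFP fibroblast cells, line 68-5-11 | buffer or medium = DMEM plus 5-aza-dC sensitizer | doses = single-point pinned compound dosing | times = 3-day compound exposure, then 15 min fixation at room temperature | benchmarks = positive control ellipticine, 6 µM final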
Starred values were filed as active, the others as inactive; ? = inconclusive; / = not tested or not shown. Most compounds without a hit are left out; they make up all but 3.3% or so of the library.

SMILES	C2C12 statin	E-sel inducer	FGF22 binding	DENV2 CPE	PglD inh	XiGFP reactiv
O=c1c2ccccc2n(Cc2ccc(F)cc2)c(=O)n1C1CCCC1	116.0*	/	/	/	2.5	/
N#Cc1ccc(-c2ccc([C@H]3[C@H](CO)N4CCCCN(C(=O)Nc5ccc(F)cc5)C[C@@H]34)cc2)cc1	21.8	-0.5	0.3	48.7*	0.8	0.0
CCCOc1nc2ccccc2cc1/C=C/C(=O)O	5.6	/	0.3	-6.4	-4.2	0.0
CCCNC(=O)[C@@H]1[C@@H](CO)[C@@H]2Cn3c(ccc(-c4ccccc4F)c3=O)[C@H]1N2C(=O)CC	1.8	-0.1	-0.3	7.6	2.5	0.3
CC(=O)c1cccc(NC(=O)C(=O)Nc2cccc3ccccc23)c1	/	/	43.4*	-5.5	/	0.4
Cc1cccc(C(=O)NNS(=O)(=O)c2ccccc2)c1O	/	/	43.0*	-2.5	/	0.0
O=C(C1CCOCC1)N1CC(=O)N2[C@@H](CO)[C@H](c3ccc(/C=C/c4ccccc4)cc3)[C@@H]2C1	/	0.0	0.0	-6.8	/	0.4
C[C@H](CO)N1C[C@H](C)[C@H](CN(C)C(=O)C2CCC2)Oc2ncc(C#CC(C)(C)O)cc2C1=O	14.3	-0.2	-0.1	-5.3	-2.7	-0.9
CO[C@H]1CN(C)C(=O)c2ccc(NS(C)(=O)=O)cc2OC[C@@H](C)N(C(=O)C2CCC2)C[C@H]1C	-0.8	-0.2	-0.4	-5.1	1.4	-0.2
Cc1noc(C)c1S(=O)(=O)N(C)C[C@@H]1Oc2ccc(NC(=O)Nc3ccc(F)cc3)cc2CC(=O)N([C@H](C)CO)C[C@H]1C	-4.7	44.6*	-0.7	0.0	0.5	-0.1
COc1ccc(S(=O)(=O)Nc2ccc3c(c2)C(=O)N([C@H](C)CO)C[C@H](C)[C@H](CN(C)S(=O)(=O)c2ccc(OC)cc2)OCCCC[C@H](C)O3)cc1	/	-0.1	0.1	-3.0	-2.0	0.2
C[C@H]1CN([C@@H](C)CO)C(=O)c2cc(C#CCN(C)C)cnc2O[C@@H]1CN(C)C(=O)Nc1ccccc1F	-0.4	-0.2	0.2	-4.6	-3.1	-0.2
COC(=O)C(C)Sc1nc2c(cnn2-c2ccc(C)cc2)c(=O)[nH]1 (stereo not given)	106.3*	/	/	/	-0.2	/
CCNC(=O)C1CC(=O)N(Cc2ccc(F)cc2)C(=Nc2ccc(OC)cc2)S1 (stereo not given)	/	/	0.1	/	/	/
CCC(=O)N[C@@H]1CC[C@H](CC(=O)NCc2ccccc2F)O[C@@H]1CO	6.3	1.1	0.0	4.9	-5.4	0.4
Cc1oc(-c2ccccc2Cl)nc1CN1CCCCC1c1cccnc1 (stereo not given)	/	3.8	43.1*	-4.0	/	0.3
O=C(Cc1ccc([N+](=O)[O-])cc1)Nc1cccc(C(F)(F)F)c1	-12.5	/	43.7*	-0.2	/	0.4
Cc1noc(C)c1S(=O)(=O)N(C)C[C@@H]1Oc2ccc(NC(=O)Nc3ccc(F)cc3)cc2CC(=O)N([C@@H](C)CO)C[C@H]1C	-16.9	-0.5	-0.2	-4.9	-0.3	0.0
COc1ccc(NC(=O)Nc2ccc3c(c2)C(=O)N([C@H](C)CO)C[C@@H](C)[C@H](CN(C)S(=O)(=O)c2ccccc2)OCCCC[C@@H](C)O3)cc1	/	/	0.0	-0.7	1.5	0.1
CCOc1ncccc1C(=O)OC(C)C(=O)NC(=O)NC1CCCCC1 (stereo not given)	/	2.7	43.5*	6.7	/	-0.1
O=C(Nc1ccc(F)cc1)c1cc(-c2ccccc2)no1	/	/	43.1*	-11.0	/	-0.1
O=C(C[C@H]1CC[C@@H](NC(=O)NC2CCCCC2)[C@@H](CO)O1)NCc1ccc(Cl)cc1	1.9	0.2	0.2	-3.4	0.4	0.0
CCOC(=O)c1ccc(NC(=O)C2CC3CCC2C3)cc1 (stereo not given)	/	/	0.0	11.2	-0.1	0.2
CC1C2CCC(C2)C1OC(=O)c1ccccc1C(=O)O (stereo not given)	/	0.2	43.9*	-7.7	/	0.3
CO[C@H]1CN(C)C(=O)c2ccc(NC(C)=O)cc2OC[C@H](C)N(CCc2ccccc2)C[C@@H]1C	/	0.0	0.0	-4.3	/	0.6
Cc1ccc(NC(=O)c2ccc(S(=O)(=O)N3CC(C)CC(C)C3)cc2)cc1S(=O)(=O)N1CCOCC1 (stereo not given)	9.6	/	0.1	45.6*	0.0	0.0
CCCNC(=O)C[C@@H]1CC[C@@H]2[C@@H](COc3ccc(NC(=O)c4cccc(F)c4)cc3C(=O)N2C)O1	11.2	0.0	0.0	-6.6	-0.2	0.0
COc1ccc(S(=O)(=O)N(C)C[C@@H]2Oc3ccc(NC(=O)CCN4CCOCC4)cc3C(=O)N([C@@H](C)CO)C[C@H]2C)cc1	-10.7	-0.4	0.0	12.0	-1.3	-0.1
